The structures appear in SMILES notation. Calls of active or inactive are those of the source. The calls are words filed in the database; no cut-off is given here.

This is an account of results in ChEMBL document CHEMBL2331513, “Trisubstituted Sulfonamides: a New Chemotype for Development of Potent and Selective CB2 Receptor Inverse Agonists” (ACS Med Chem Lett, 2013).

Data set [1] deals with T1, Cannabinoid receptor 2 (Homo sapiens, UniProt P34972). Nature of the data set: Displacement of [3H]CP-55940 from human CB2 receptor expressed in CHO cell membranes after 1 hr by scintillation counting analysis. (Loss of bound radioactivity is the signal in a displacement assay; it reports binding, not function.)
A further data set concerns the target Cannabinoid receptor 1 (Homo sapiens, UniProt P21554). Nature of the data set: biochemical. Format: cell-based, CHO.
Another data set is filed under the species Homo sapiens. Nature of the data set: Selectivity ratio of Ki for human CB1 receptor to Ki for human CB2 receptor. The gist of the method:
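Ki at CB1 and CB2 each determined by [3H]CP-55,940 competition binding; selectivity index computed as Ki(CB1)/Ki(CB2).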

Data set [2] concerns the target T1, Cannabinoid receptor 2. Nature of the data set: Inverse agonist activity at human CB2 receptor expressed in CHO cell membranes assessed as inhibition of forskolin-stimulated cAMP production after 45 mins by TR-FRET assay. The data set is classed as functional, cell-based. The gist of the method:
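Functional cAMP readout by LANCE signal in CHO cells stably transfected with human CB2, tested across a concentration range; EC50 from concentration–response; means ± SEM of one representative experiment of two or more, run in duplicate or triplicate.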
A general note: Changes in cAMP serve as a functional read-out for many G protein-coupled receptors.

Data set [3] deals with T1, Cannabinoid receptor 2. Nature of the data set: Binding affinity to CB2 receptor (unknown origin). An outline of the steps: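 Radioligand competition binding at CB2 using [3H]CP-55,940 as the labelled ligand; Ki derived from displacement; means ± SEM of at least three experiments, each run in duplicate.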
The species named for a further data set is Mus musculus. Nature of the data set: Inhibition of RANKL/MCSF-induced osteoclastogenesis in C57BL/6 mouse BM-MNC after 7 days by TRAP staining-based inverted microscopic analysis. The data set is classed as functional. The gist of the method: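 Mouse bone marrow mononuclear cells driven to osteoclasts with mouse RANKL plus M-CSF, compound or vehicle control added; osteoclast formation scored; triplicate, means ± SD.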

Data set [4] in a line: Inhibition of RANKL/MCSF-induced osteoclastogenesis in C57BL/6 mouse BM-MNC at 5 uM after 7 days by TRAP staining-based inverted microscopic analysis relative to control. The data set is classed as functional. On the set-up: scale not given: the % may be the effect or the level left. An outline of the steps:
(§1)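 Osteoclast formation assay using mouse bone marrow mononuclear cells stimulated with mouse RANKL plus M-CSF. Compounds were tested at 0.1, 1 and 5 μM, and inhibition was calculated relative to vehicle control. All experiments were run in triplicate and reported as mean ± standard deviation.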

Data set [5] in a line: Inhibition of RANKL/MCSF-induced osteoclastogenesis in C57BL/6 mouse BM-MNC at 1 uM after 7 days by TRAP staining-based inverted microscopic analysis relative to control. Format: functional. Also on record: scale not given: the % may be the effect or the level left. The gist of the method: as §1
A further data set concerns PBMC. Nature of the data set: Cytotoxicity against human PBMC at 5 uM after 72 hrs by trypan blue assay. Format: cell-based.
Data set [6] can be described thus: Inhibition of RANKL/MCSF-induced osteoclastogenesis in C57BL/6 mouse BM-MNC at 0.1 uM after 7 days by TRAP staining-based inverted microscopic analysis relative to control. The data set is classed as functional. On the set-up: scale not given: the % may be the effect or the level left. An outline of the steps: as §1

Cannabinoid receptor 1, sequence (P21554 whole entry): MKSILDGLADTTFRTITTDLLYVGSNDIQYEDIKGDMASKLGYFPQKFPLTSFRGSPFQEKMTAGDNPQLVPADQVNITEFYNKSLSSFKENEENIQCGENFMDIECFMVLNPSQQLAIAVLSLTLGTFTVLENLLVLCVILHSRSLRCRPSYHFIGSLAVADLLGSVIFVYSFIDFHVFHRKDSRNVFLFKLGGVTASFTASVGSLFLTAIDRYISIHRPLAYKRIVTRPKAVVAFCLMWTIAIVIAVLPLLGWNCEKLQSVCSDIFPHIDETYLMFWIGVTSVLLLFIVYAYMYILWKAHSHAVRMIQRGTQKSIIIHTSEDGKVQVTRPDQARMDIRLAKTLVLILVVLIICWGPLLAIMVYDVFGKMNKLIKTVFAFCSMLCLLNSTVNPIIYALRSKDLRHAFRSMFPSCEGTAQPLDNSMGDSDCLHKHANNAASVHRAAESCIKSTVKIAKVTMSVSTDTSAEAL
T1 sequence (P34972 whole entry): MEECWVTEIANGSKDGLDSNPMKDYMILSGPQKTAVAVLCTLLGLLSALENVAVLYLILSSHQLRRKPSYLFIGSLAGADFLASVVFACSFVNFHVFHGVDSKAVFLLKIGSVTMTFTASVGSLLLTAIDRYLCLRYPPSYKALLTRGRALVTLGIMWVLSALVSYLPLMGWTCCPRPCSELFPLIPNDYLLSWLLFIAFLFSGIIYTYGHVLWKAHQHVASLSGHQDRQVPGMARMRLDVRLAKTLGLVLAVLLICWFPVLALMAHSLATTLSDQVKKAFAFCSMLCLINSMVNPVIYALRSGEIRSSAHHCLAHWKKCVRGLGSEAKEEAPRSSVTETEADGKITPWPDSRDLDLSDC

Compound `CCN(CC)c1ccc(CN(Cc2ccccc2)S(=O)(=O)c2ccc(OC(C)C)cc2)cc1` yielded a Ki on Cannabinoid receptor 2 [1] of 94 nM.
`CCN(CC)c1ccc(CN(c2ncc(C)s2)S(=O)(=O)c2ccc(C)cc2)cc1`: the Ki was determined as 340 nM at Cannabinoid receptor 1 and 14 nM at Cannabinoid receptor 2 [1]. In addition, the Ratio Ki in the data set listed under Homo sapiens turned out to be 24.
For the compound `Cc1ccc(S(=O)(=O)N(Cc2ccccc2)Cc2ccc(N(CCCl)CCCl)cc2)cc1`, the Ki at Cannabinoid receptor 2 [1] was determined as 166 nM.
As for `CCN(CC)c1ccc(CN(Cc2ccccc2)S(=O)(=O)Cc2ccccc2)cc1`, at Cannabinoid receptor 2 [1], the inhibition constant (Ki) stood at 262 nM.
With `CCN(CC)c1ccc(CN(CCc2ccccc2)S(=O)(=O)c2ccc(C)cc2)cc1`, the Ki at Cannabinoid receptor 2 [1] was 120 nM.
For `C=CCN(Cc1ccc(N(CC)CC)cc1)S(=O)(=O)c1ccc(C)cc1`, the results for the Ki on Cannabinoid receptor 1 and on Cannabinoid receptor 2 [1] were 1250 nM and 66 nM, respectively. Besides, the Ratio Ki in the data set filed under Homo sapiens came out at 19.
For the compound `CCN(CC)c1ccc(CN(Cc2ccccc2)S(=O)(=O)c2ccc(Cl)cc2)cc1`, the Ki amounted to 430 nM at Cannabinoid receptor 1 and 73 nM at Cannabinoid receptor 2 [1]. Further, the Ratio Ki in the data set listed under Homo sapiens turned out to be 6.
Take `COc1ccc(S(=O)(=O)N(Cc2ccc(N3CCCCC3)cc2)c2ccccc2)cc1`: on Cannabinoid receptor 2 [2], the EC50 came to 49 nM. Moreover, the Ki on Cannabinoid receptor 1 came out at 590 nM; on Cannabinoid receptor 2 [1] it was 32 nM. In addition, the Ratio Ki in the data set filed under Homo sapiens amounted to 18.
Turning to `CCN(CC)c1ccc(CN(Cc2ccccc2)S(=O)(=O)c2ccc(OC)cc2)cc1`, the Ki on Cannabinoid receptor 1 turned out to be 690 nM; at Cannabinoid receptor 2 [1], 46 nM. For the same compound, the Ratio Ki in the data set listed under Homo sapiens worked out at 15.
For `CCN(CC)c1ccc(CN(C2CCCCC2)S(=O)(=O)c2ccc(C)cc2)cc1` the same measures were 210 nM, 18 nM and 12.
For `CCN(CC)c1ccc(CN(Cc2ccco2)S(=O)(=O)c2ccc(C)cc2)cc1` the same measures were 570 nM, 9.5 nM and 60.
For the compound `CCN(CC)c1ccc(CN(Cc2cccs2)S(=O)(=O)c2ccc(C)cc2)cc1`, the Ki worked out at 610 nM on Cannabinoid receptor 1 and 14 nM on Cannabinoid receptor 2 [1]. The Ratio Ki in the data set listed under Homo sapiens came to 44.
For `CCN(CC)c1ccc(CN(Cc2ccco2)S(=O)(=O)c2ccc(C(C)C)cc2)cc1`, the results for the Ki at Cannabinoid receptor 1 and at Cannabinoid receptor 2 [1] were 1300 nM and 31 nM, respectively. Besides, the Ratio Ki in the data set listed under Homo sapiens worked out at 42.
In turn, `CCN(CC)c1ccc(CN(Cc2ccccc2)S(=O)(=O)c2ccc3ccccc3c2)cc1` displayed a Ki on Cannabinoid receptor 2 [1] of 190 nM.
Take `CCN(CC)c1ccc(CN(C2CCCCC2)S(=O)(=O)c2ccc(OC)cc2)cc1`: the Ki on Cannabinoid receptor 1 was determined as 660 nM; on Cannabinoid receptor 2 [1], 75 nM. Moreover, the Ratio Ki in the data set filed under Homo sapiens was found to be 9.
`Cc1ccc(S(=O)(=O)N(CCc2ccccc2)Cc2ccccc2)cc1` returned a Ki on Cannabinoid receptor 2 [3] of 750 nM.
Regarding `CCN(CC)c1ccc(CN(Cc2ccccc2)S(=O)(=O)c2ccc(NC(C)=O)cc2)cc1`, affinity on Cannabinoid receptor 2 [1] was put at a Ki of 470 nM.
In turn, `O=S(=O)(c1ccc(Cl)cc1)N(Cc1ccc(N2CCCCC2)cc1)c1ccccc1` returned a Ki at Cannabinoid receptor 2 [1] of 140 nM.
For the compound `Cc1ccc(S(=O)(=O)N(Cc2ccccc2)Cc2ccc(N(C)C)cc2)cc1`, the Ki at Cannabinoid receptor 2 [1] was found to be 680 nM.
For `CCN(CC)c1ccc(CN(Cc2ccccc2)S(=O)(=O)c2ccc(C(C)C)cc2)cc1`, the Ki came to 520 nM on Cannabinoid receptor 1 and 71 nM at Cannabinoid receptor 2 [1]. The Ratio Ki in the data set listed under Homo sapiens stood at 7.
`CCN(CC)c1ccc(CN(Cc2ccc(N(CC)CC)cc2)S(=O)(=O)c2ccc(C)cc2)cc1` had a Ki at Cannabinoid receptor 2 [1] of 540 nM.
In the case of `CCCCc1ccc(CN(Cc2ccccc2)S(=O)(=O)c2ccc(C)cc2)cc1`, the Ki on Cannabinoid receptor 2 [1] was determined as 280 nM.
Regarding `CCN(CC)c1ccc(CN(c2ncc(C)s2)S(=O)(=O)c2ccc(OC)cc2)cc1`, the EC50 on Cannabinoid receptor 2 [2] is 73 nM. Moreover, the results for the Ki at Cannabinoid receptor 1 and at Cannabinoid receptor 2 [1] were 600 nM and 4 nM, respectively. For the same compound, the Ratio Ki in the data set listed under Homo sapiens worked out at 120. Besides, in the data set filed under Mus musculus, the outcome was Active.
With `CCCc1ccc(CN(Cc2ccccc2)S(=O)(=O)c2ccc(C)cc2)cc1`, the Ki on Cannabinoid receptor 2 [1] worked out at 130 nM.
Turning to `CCN(CC)c1ccc(CN(CC2CCCCC2)S(=O)(=O)c2ccc(C)cc2)cc1`, the Ki on Cannabinoid receptor 1 came out at 560 nM; on Cannabinoid receptor 2 [1] it was 34 nM. Besides, in the data set listed under Homo sapiens, the Ratio Ki came to 16.
`CCN(CC)c1ccc(CN(Cc2ccccc2)S(=O)(=O)c2ccc(C)cc2)cc1`: the Ki came out at 2300 nM on Cannabinoid receptor 1 and 53 nM at Cannabinoid receptor 2 [1]. For the same compound, the Ratio Ki in the data set listed under Homo sapiens worked out at 43.
With `CCN(CC)c1ccc(CN(C2CCCC2)S(=O)(=O)c2ccc(C)cc2)cc1`, the Ki on Cannabinoid receptor 1 came to 500 nM; on Cannabinoid receptor 2 [1] it was 36 nM. The Ratio Ki in the data set listed under Homo sapiens was 14.
Turning to `CCN(CC)c1ccc(CN(C2CCCCC2)S(=O)(=O)c2ccc(C(C)C)cc2)cc1`, the Ki on Cannabinoid receptor 1 is 1400 nM; at Cannabinoid receptor 2 [1], 55 nM. Also, the Ratio Ki in the data set filed under Homo sapiens was found to be 25.
Consider `CCN(CC)c1ccc(CN(Cc2ccccc2)S(=O)(=O)c2ccc(F)cc2)cc1`, for which the Ki on Cannabinoid receptor 1 came out at 930 nM; at Cannabinoid receptor 2 [1], 102 nM. The Ratio Ki in the data set filed under Homo sapiens is 9.
`C=CCc1ccc(CN(Cc2ccccc2)S(=O)(=O)c2ccc(C)cc2)cc1` displayed a Ki on Cannabinoid receptor 2 [1] of 130 nM.
At Cannabinoid receptor 2 [1], `CCOc1ccc(CN(Cc2ccccc2)S(=O)(=O)c2ccc(C)cc2)cc1` returned a Ki of 230 nM.
As to `CCN(CC)c1ccc(CN(c2ccccc2)S(=O)(=O)c2ccc(OC)cc2)cc1`, the EC50 on Cannabinoid receptor 2 [2] was determined as 2.5 nM. Moreover, the values for the Ki on Cannabinoid receptor 1 and at Cannabinoid receptor 2 [1] were 500 nM and 5.4 nM, respectively. Besides, the Ratio Ki in the data set filed under Homo sapiens was 92. Also, the outcome in the data set listed under Mus musculus was Active.
At Cannabinoid receptor 2 [1], `CCN(CC)c1ccc(CN(Cc2ccccc2)Cc2ccccc2)cc1` gave a Ki of 150 nM.
`Cc1ccc(S(=O)(=O)N(Cc2ccccc2)Cc2ccc(OC(C)C)cc2)cc1` returned a Ki on Cannabinoid receptor 2 [1] of 174 nM.
Turning to `CCN(CC)c1ccc(CN(c2ccccc2)S(=O)(=O)c2ccc(C(C)C)cc2)cc1`, the results for the Ki on Cannabinoid receptor 1 and on Cannabinoid receptor 2 [1] were 2000 nM and 30 nM, respectively. The Ratio Ki in the data set listed under Homo sapiens came out at 66.
For the compound `CCN(CC)c1ccc(CN(Cc2ccc(F)cc2)S(=O)(=O)c2ccc(C)cc2)cc1`, the Ki came to 2250 nM at Cannabinoid receptor 1 and 120 nM at Cannabinoid receptor 2 [1]. The Ratio Ki in the data set filed under Homo sapiens was determined as 20.
For `Cc1ccc(S(=O)(=O)N(Cc2ccccc2)Cc2ccc(N3CCCCC3)cc2)cc1` the same measures were 1300 nM, 44 nM and 28.
Compound `CCN(CC)c1ccc(CN(Cc2ccc(Cl)cc2)S(=O)(=O)c2ccc(C)cc2)cc1` came in with a Ki on Cannabinoid receptor 2 [1] of 210 nM.
`Cc1ccc(S(=O)(=O)N(Cc2ccccc2)Cc2ccc(C(C)C)cc2)cc1` returned a Ki at Cannabinoid receptor 2 [1] of 230 nM.
Turning to `CCN(CC)c1ccc(CN(Cc2ccccc2)S(=O)(=O)c2ccc(OC(F)(F)F)cc2)cc1`, the Ki at Cannabinoid receptor 2 [1] was determined as 577 nM.
As for `CCN(CC)c1ccc(CN(c2ccccc2)S(=O)(=O)c2ccc(C)cc2)cc1`, the EC50 at Cannabinoid receptor 2 [2] was found to be 8.2 nM. Moreover, the Activity was 99.7% in data set [4], 83% in data set [5], “Non-toxic” in the data set with PBMC and 55% in [6]. In addition, the Ki at Cannabinoid receptor 1 is 81 nM; at Cannabinoid receptor 2 [1], 5.5 nM. Also, the Ratio Ki in the data set filed under Homo sapiens is 15.
Regarding `CCN(CC)c1ccc(CN(Cc2ccco2)S(=O)(=O)c2ccc(OC)cc2)cc1`, the Ki came out at 840 nM at Cannabinoid receptor 1 and 20 nM on Cannabinoid receptor 2 [1]. In addition, the Ratio Ki in the data set filed under Homo sapiens amounted to 42.
In turn, `CCN(CC)c1ccc(CNS(=O)(=O)c2ccc(C)cc2)cc1` gave a Ki on Cannabinoid receptor 2 [1] of 3600 nM.
On Cannabinoid receptor 2 [1], `Cc1ccc(S(=O)(=O)N(Cc2ccc(N3CCCCC3)cc2)c2ccccc2)cc1` showed a Ki of 310 nM.
At Cannabinoid receptor 2 [1], `CCN(CC)c1ccc(CN(Cc2ccc(Cl)c(Cl)c2)S(=O)(=O)c2ccc(C)cc2)cc1` yielded a Ki of 390 nM.
On Cannabinoid receptor 2 [1], `CCN(CC)c1ccc(CN(Cc2ccccc2)S(=O)(=O)c2ccccc2)cc1` showed a Ki of 170 nM.
The compound `CCN(CC)c1ccc(CN(Cc2ccccc2)S(=O)(=O)c2ccc(-c3ccccc3)cc2)cc1` displayed a Ki on Cannabinoid receptor 2 [1] of 166 nM.

As a reminder, the Ki is a measure of affinity in units of concentration, obtained from inhibition or displacement. The term EC50 denotes the concentration giving half of the maximal effect.
